Measurements: ChEMBL document CHEMBL1125495, “Inhibitors of human renin with C-termini derived from amides and esters of alpha-mercaptoalkanoic acids” (J Med Chem, 1992)

Columns and labels:
Renin = biological target: T1, Renin (Homo sapiens, UniProt P00797); experiment: Inhibition of human plasma renin; assay type: cell-free
T1 sequence (P00797 whole entry): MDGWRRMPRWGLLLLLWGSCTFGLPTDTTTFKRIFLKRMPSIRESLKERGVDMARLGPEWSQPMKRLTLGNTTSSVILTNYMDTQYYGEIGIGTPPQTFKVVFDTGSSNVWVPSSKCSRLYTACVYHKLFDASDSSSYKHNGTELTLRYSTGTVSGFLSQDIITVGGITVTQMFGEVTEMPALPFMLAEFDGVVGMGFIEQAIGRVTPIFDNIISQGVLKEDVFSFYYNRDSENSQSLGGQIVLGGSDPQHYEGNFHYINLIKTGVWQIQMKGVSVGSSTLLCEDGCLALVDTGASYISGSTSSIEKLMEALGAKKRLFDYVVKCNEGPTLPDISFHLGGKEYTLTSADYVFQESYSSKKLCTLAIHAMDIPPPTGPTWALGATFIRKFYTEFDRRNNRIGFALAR

Renin (Homo sapiens) [1] = biological target: T2, Renin (Homo sapiens) (UniProt P00797); experiment: In vivo inhibition of plasma renin activity in sodium deficient rhesus monkeys after iv administration (dose 0.43 mg/kg, determined at peak deltaMAP).; assay type: functional, organism-based; design: dose 0.43 mg/kg; conditions: Cercopithecidae, target entry is the homologue from another species, at 0.43 mg/kg
T2 sequence (whole entry): T1 sequence (P00797 whole entry)
How it was run: (§1)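 Sodium-deficient rhesus monkeys (N = 2) were kept on a low-sodium diet, given furosemide the evening before, and fasted 18 h. Compound was given iv through a venous catheter in 0.05% acetic acid/5% dextrose/H2O, 20 min after vehicle. Blood was drawn periodically via an arterial access port for plasma renin activity. Percent inhibition was taken at peak ΔMAP.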

Rhesus monkey [2] = experiment: In vivo effect on mean arterial pressure(peak deltaMAP) in sodium deficient rhesus monkeys after iv administration (dose 0.43 mg/kg).; assay type: functional, Cercopithecidae, Artery
How it was run: (§2)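 Conscious male and female rhesus monkeys (N = 2) with chronic arterial access ports for direct MAP and heart-rate monitoring, and venous catheters for dosing. Animals were kept on a low-sodium diet, given furosemide the evening before, and fasted 18 h before and during the study. Compound was given iv in 0.05% acetic acid/5% dextrose/H2O, 20 min after a vehicle control dose. Peak changes were averaged, and the hypotensive half-life was read from time plots.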

Rhesus monkey [3] = experiment: In vivo effect on heart rate(peak deltaHR) in sodium deficient rhesus monkeys after iv administration (dose 0.43 mg/kg).; assay type: functional, Cercopithecidae; how it was run: as §2
Rhesus monkey [4] = experiment: Half life of hypotensive effect in sodium deficient rhesus monkeys after iv administration (dose 0.43 mg/kg).; assay type: functional, organism-based; design: dose 0.43 mg/kg; conditions: Cercopithecidae; how it was run: as §2
Rhesus monkey [5] = experiment: In vivo effect on heart rate(peak deltaHR) in sodium deficient rhesus monkeys after iv administration (dose 0.63 mg/kg).; assay type: functional, Cercopithecidae; how it was run: as §2
Rhesus monkey [6] = experiment: In vivo effect on mean arterial pressure(peak deltaMAP) in sodium deficient rhesus monkeys after iv administration (dose 0.63 mg/kg).; assay type: functional, Cercopithecidae, Artery; how it was run: as §2
Renin (Homo sapiens) [7] = biological target: T2, Renin (Homo sapiens); experiment: In vivo inhibition of plasma renin activity in sodium deficient rhesus monkeys after iv administration (dose 0.63 mg/kg, determined at peak deltaMAP).; assay type: functional, organism-based; design: dose 0.63 mg/kg; conditions: Cercopithecidae; target entry is the homologue from another species; at 0.63 mg/kg; how it was run: as §1
Rhesus monkey [8] = experiment: Half life of hypotensive effect in sodium deficient rhesus monkeys after iv administration (dose 0.63 mg/kg).; assay type: functional, organism-based; design: dose 0.63 mg/kg; conditions: Cercopithecidae; how it was run: as §2
Rhesus monkey [9] = experiment: In vivo on mean arterial pressure(peak deltaMAP) in sodium deficient rhesus monkeys after iv administration (dose 0.26 mg/kg).; assay type: functional, Cercopithecidae, Artery; how it was run: as §2
Rhesus monkey [10] = experiment: In vivo effect on heart rate(peak deltaHR) in sodium deficient rhesus monkeys after iv administration (dose 0.26 mg/kg).; assay type: functional, Cercopithecidae; how it was run: as §2
Rhesus monkey [11] = experiment: Half life of hypotensive effect in sodium deficient rhesus monkeys after iv administration (dose 0.26 mg/kg).; assay type: functional, organism-based; design: dose 0.26 mg/kg; conditions: Cercopithecidae; how it was run: as §2
Renin (Homo sapiens) [12] = biological target: T2, Renin (Homo sapiens); experiment: In vivo inhibition of plasma renin activity in sodium deficient rhesus monkeys after iv administration (dose 0.26 mg/kg, determined at peak deltaMAP).; assay type: functional, organism-based; design: dose 0.26 mg/kg; conditions: Cercopithecidae, target entry is the homologue from another species, at 0.26 mg/kg; how it was run: as §1
Rhesus monkey [13] = experiment: Half life of hypotensive effect in sodium deficient rhesus monkeys after iv administration (dose 0.1 mg/kg).; assay type: functional, organism-based; design: dose 0.1 mg/kg; conditions: Cercopithecidae; how it was run: as §2
Rhesus monkey [14] = experiment: In vivo effect on mean arterial pressure(peak deltaMAP) in sodium deficient rhesus monkeys after iv administration (dose 0.1 mg/kg).; assay type: functional, Cercopithecidae, Artery; how it was run: as §2
Rhesus monkey [15] = experiment: In vivo effect on heart rate(peak deltaHR) in sodium deficient rhesus monkeys after iv administration (dose 0.1 mg/kg).; assay type: functional, Cercopithecidae; how it was run: as §2
Renin (Homo sapiens) [16] = biological target: T2, Renin (Homo sapiens); experiment: In vivo inhibition of plasma renin activity in sodium deficient rhesus monkeys after iv administration (dose 0.1 mg/kg, determined at peak deltaMAP).; assay type: functional, organism-based; design: dose 0.1 mg/kg; conditions: Cercopithecidae, target entry is the homologue from another species, at 0.1 mg/kg; how it was run: as §1

CN1CCN(C(=O)CS(=O)(=O)C[C@H](O)[C@H](CC2CCCCC2)NC(=O)[C@H](Cc2c[nH]cn2)NC(=O)[C@H](Cc2ccccc2)NC(=O)OC(C)(C)C)CC1
IC50 (Renin): 0.02 µM

CC(C)(C)OC(=O)N[C@@H](Cc1ccccc1)C(=O)N[C@@H](Cc1c[nH]cn1)C(=O)N[C@@H](CC1CCCCC1)[C@@H](O)CSCC(=O)NCCN1CCOCC1
inhibition (Renin (Homo sapiens) [1]): 90%
Peak deltaMAP (Rhesus monkey [2]): -20.5 mmHg
Peak deltaHR (Rhesus monkey [3]): -26 beats min-1
T1/2 (Rhesus monkey [4]): < 10 min

CCOC(=O)CSC[C@H](O)[C@H](CC1CCCCC1)NC(=O)[C@H](Cc1c[nH]cn1)NC(=O)[C@H](Cc1ccccc1)NC(=O)OC(C)(C)C
Peak deltaHR (Rhesus monkey [5]): -23 beats min-1
Peak deltaMAP (Rhesus monkey [6]): -15 mmHg
inhibition (Renin (Homo sapiens) [7]): 87%
T1/2 (Rhesus monkey [8]): < 10 min

CC(C)(C)OC(=O)N[C@@H](Cc1ccccc1)C(=O)N[C@@H](Cc1c[nH]cn1)C(=O)N[C@@H](CC1CCCCC1)[C@@H](O)CSCC(=O)NC1CN2CCC1CC2 (some centres not stated)
Peak deltaMAP (Rhesus monkey [9]): -20 mmHg
Peak deltaHR (Rhesus monkey [10]): -18 beats min-1
IC50 (Renin): 0.029 µM
T1/2 (Rhesus monkey [11]): < 10 min
inhibition (Renin (Homo sapiens) [12]): 93%

CC(C)(C)OC(=O)N[C@@H](Cc1ccccc1)C(=O)N[C@@H](Cc1cnc[nH]1)C(=O)N[C@@H](CC1CCCCC1)[C@@H](O)C[S+]([O-])CC(=O)NCCN1CCOCC1 (some centres not stated)
IC50 (Renin): 0.019 µM

CC(C)(C)OC(=O)N[C@@H](Cc1ccccc1)C(=O)N[C@@H](Cc1c[nH]cn1)C(=O)N[C@@H](CC1CCCCC1)[C@@H](O)CS(=O)(=O)CC(=O)NCCN1CCOCC1
T1/2 (Rhesus monkey [13]): < 10 min
Peak deltaMAP (Rhesus monkey [14]): -15 mmHg
Peak deltaHR (Rhesus monkey [15]): -18 beats min-1
inhibition (Renin (Homo sapiens) [16]): 88%

CC(C)(C)OC(=O)N[C@@H](Cc1ccccc1)C(=O)N[C@@H](Cc1c[nH]cn1)C(=O)N[C@@H](CC1CCCCC1)[C@@H](O)CS(=O)(=O)CC(=O)NC1CCN(Cc2ccccc2)CC1
IC50 (Renin): 0.034 µM

CC(C)(C)OC(=O)N[C@@H](Cc1ccccc1)C(=O)N[C@@H](Cc1cnc[nH]1)C(=O)N[C@@H](CC1CCCCC1)[C@@H](O)CS(=O)(=O)CC(=O)NCCN1CCOCC1
IC50 (Renin): 0.0094 µM

CC(C)(C)OC(=O)N[C@@H](Cc1ccccc1)C(=O)N[C@@H](Cc1cnc[nH]1)C(=O)N[C@@H](CC1CCCCC1)[C@@H](O)CSCC(=O)NCc1ccncc1
IC50 (Renin): 0.092 µM
